Measurements from ChEMBL document CHEMBL1764979, “Nucleoside transport inhibitors: structure-activity relationships for pyrimido[5,4-d]pyrimidine derivatives that potentiate pemetrexed cytotoxicity in the presence of α1-acid glycoprotein” (J Med Chem, 2011).
Activity calls are given as the source filed them. The calls are words filed in the database; no cut-off is given here.

Legend:
[1] = Chemical stability of the compound; assay type: physicochemical
[2] = Inhibition of ENT-mediated [3H]thymidine incorporation in human COR-L23 cells by liquid scintillation counting; assay type: cell-based; settings: COR-L23, 2 h
Method in brief: (§1)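 Log-phase COR-L23 cells were seeded at 2 × 10^4/well, left overnight, PBS-washed and given serum-free medium with inhibitor. 3H-TdR was added (final 100 nM, 6.2 GBq/mmol) for 2 h at 37 °C. Cells were washed in ice-cold PBS, lysed in 0.5 M NaOH for 30 min, harvested onto glass-fibre filters with TCA/water/MeOH rinses, and scintillation counted. Mean ± SD of three independent experiments.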

COR-L23 [3] = assay: Inhibition of ENT-mediated [3H]thymidine incorporation in human COR-L23 cells at 0.1 uM by liquid scintillation counting; assay type: cell-based; method in brief: as §1
COR-L23 [4] = assay: Inhibition of ENT-mediated [3H]thymidine incorporation in human COR-L23 cells at 1 uM by liquid scintillation counting; assay type: cell-based; method in brief: as §1
COR-L23 [5] = assay: Potentiation of pemetrexed-induced growth inhibitory activity in human COR-L23 cells at 1 uM by SRB assay in presence of thymidine and hypoxanthine; assay type: functional; parameters: scale not given: the % may be the effect or the level left
Method in brief: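 COR-L23 cells in RPMI 1640 with 10% FCS were seeded at 1 × 10^3/well and allowed to attach overnight. They were then given pemetrexed 200 nM, ± TdR 1 μM and HPX 10 μM (1% DMSO), ± inhibitor 1 μM, for three doublings, then fixed and read by SRB. % reversal = (growth arrest with pemetrexed + TdR/HPX + inhibitor)/(growth arrest with pemetrexed alone) × 100. Three independent experiments.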

L1210 [6] = assay: Inhibition of ENT-mediated [3H]thymidine incorporation in mouse L1210 cells at 1 uM by liquid scintillation counting; assay type: cell-based; settings: in the assay text read “transport” for “incorporation”
Method in brief: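 3H-TdR transport into murine L1210 leukaemia cells with inhibitor at 1.0 μM, tested with and without AGP (5 mg/mL). Mean and SD of three independent experiments.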

L1210 [7] = settings: Mus musculus, at 1 µM
[8] = Aqueous solubility of the compound; assay type: physicochemical; settings: buffer

Structure (SMILES)	Stability [1]	IC50 [2]	inhibition (COR-L23 [3])	inhibition (COR-L23 [4])	Activity (COR-L23 [5])	inhibition (L1210 [6])	inhibition (L1210 [7])	solubility [8]
COc1ccc(CNc2nc(NCC(C)OC(=O)Nc3ccccc3)nc3c(NCc4ccc(OC)c(OC)c4)nc(NCC(C)OC(=O)Nc4ccccc4)nc23)cc1OC (centres undefined)	Stable	–	–	–	–	–	–	–
COc1ccc(NC(=O)OC(C)CNc2nc(NCc3ccc(OC)c(OC)c3)c3nc(NCC(C)O)nc(NCc4ccc(OC)c(OC)c4)c3n2)cc1 (centres undefined)	Stable	4 nM	84%	98%	>100%	–	–	–
COc1ccc(CNc2nc(NCC(C)OC(=O)Nc3ccc([N+](=O)[O-])cc3)nc3c(NCc4ccc(OC)c(OC)c4)nc(NCC(C)O)nc23)cc1OC (centres undefined)	Stable	60 nM	84%	96%	>100%	Active	Active	–
COc1ccc(NC(=O)OC(C)CNc2nc(NCc3ccc(OC)c(OC)c3)c3nc(NCC(C)OC(=O)Nc4ccc(OC)cc4)nc(NCc4ccc(OC)c(OC)c4)c3n2)cc1 (centres undefined)	Stable	–	–	–	–	–	–	–
COc1ccc(CNc2nc(NCC(C)OC(=O)Nc3ccccc3)nc3c(NCc4ccc(OC)c(OC)c4)nc(NCC(O)CO)nc23)cc1OC (centres undefined)	–	10 nM	69%	91%	>100%	–	–	–
COc1ccc(CNc2nc(NCC(C)OC(=O)[C@@H](NC(=O)OC(C)(C)C)C(C)C)nc3c(NCc4ccc(OC)c(OC)c4)nc(NCC(C)O)nc23)cc1OC (some centres undefined)	–	–	–	–	–	–	inactive	–
COc1ccc(CNc2nc(NCC(C)OC(=O)Nc3ccc([N+](=O)[O-])cc3)nc3c(NCc4ccc(OC)c(OC)c4)nc(NCC(C)OC(=O)Nc4ccc([N+](=O)[O-])cc4)nc23)cc1OC (centres undefined)	Stable	–	–	–	–	inactive	–	–
COc1ccc(CNc2nc(NCC(C)OC(=O)CCC(=O)O)nc3c(NCc4ccc(OC)c(OC)c4)nc(NCC(C)OC(=O)CCC(=O)O)nc23)cc1OC (centres undefined)	–	–	–	–	–	–	inactive	–
COc1ccc(CNc2nc(NCC(C)OP(=O)(O)O)nc3c(NCc4ccc(OC)c(OC)c4)nc(NCC(C)OC(=O)Nc4ccccc4)nc23)cc1OC (centres undefined)	Unstable	218 nM	53%	75%	–	–	–	–
CCOC(=O)[C@H](Cc1ccccc1)NC(=O)OC(C)CNc1nc(NCc2ccc(OC)c(OC)c2)c2nc(NCC(C)O)nc(NCc3ccc(OC)c(OC)c3)c2n1 (some centres undefined)	Unstable	–	–	–	–	–	–	–
COc1ccc(CNc2nc(NCC(C)O)nc3c(NCc4ccc(OC)c(OC)c4)nc(NCC(C)O)nc23)cc1OC (centres undefined)	Stable	26 nM	66%	90%	>100%	> 90%	Active	–
COc1ccc(CNc2nc(NCC(C)OC(=O)Nc3ccccc3)nc3c(NCc4ccc(OCCN5CCOCC5)c(OC)c4)nc(NCC(C)O)nc23)cc1OC (centres undefined)	–	22 nM	80%	97%	>100%	–	–	–
COc1ccc(CNc2nc(NCC(C)OC(=O)Nc3ccc(C(F)(F)F)cc3)nc3c(NCc4ccc(OC)c(OC)c4)nc(NCC(C)OC(=O)Nc4ccc(C(F)(F)F)cc4)nc23)cc1OC (centres undefined)	Stable	–	–	–	–	inactive	–	–
C=CCOc1ccc(CNc2nc(NCC(C)O)nc3c(NCc4ccc(OC)c(OC)c4)nc(NCC(C)O)nc23)cc1OC (centres undefined)	–	14 nM	81%	96%	–	–	–	–
COC(=O)[C@@H](NC(=O)OC(C)CNc1nc(NCc2ccc(OC)c(OC)c2)c2nc(NCC(C)O)nc(NCc3ccc(OC)c(OC)c3)c2n1)C(C)C (some centres undefined)	Unstable	7 nM	79%	95%	–	–	–	–
CCOC(=O)CNC(=O)OC(C)CNc1nc(NCc2ccc(OC)c(OC)c2)c2nc(NCC(C)OC(=O)NCC(=O)OCC)nc(NCc3ccc(OC)c(OC)c3)c2n1 (centres undefined)	Unstable	–	–	–	–	> 90%	–	–
COc1ccc(CNc2nc(NCC(C)OC(=O)[C@@H](N)C(C)C)nc3c(NCc4ccc(OC)c(OC)c4)nc(NCC(C)O)nc23)cc1OC.Cl (some centres undefined)	–	39 nM	64%	89%	>100%	–	–	–
CCOC(=O)[C@H](C)NC(=O)OC(C)CNc1nc(NCc2ccc(OC)c(OC)c2)c2nc(NCC(C)O)nc(NCc3ccc(OC)c(OC)c3)c2n1 (some centres undefined)	Unstable	435 nM	39%	68%	–	–	–	–
COc1ccc(CNc2nc(NCC(C)OC(=O)Nc3ccc(C(F)(F)F)cc3)nc3c(NCc4ccc(OC)c(OC)c4)nc(NCC(C)O)nc23)cc1OC (centres undefined)	Stable	67 nM	75%	93%	>100%	Active	Active	–
COc1ccc(CNc2nc(NCC(C)OC(=O)[C@@H](NC(=O)OC(C)(C)C)C(C)C)nc3c(NCc4ccc(OC)c(OC)c4)nc(NCC(C)OC(=O)[C@@H](NC(=O)OC(C)(C)C)C(C)C)nc23)cc1OC (some centres undefined)	–	–	–	–	–	–	inactive	–
CCOC(=O)CNC(=O)OC(C)CNc1nc(NCc2ccc(OC)c(OC)c2)c2nc(NCC(C)O)nc(NCc3ccc(OC)c(OC)c3)c2n1 (centres undefined)	Unstable	59 nM	85%	94%	–	> 90%	Active	–
COc1ccc(CNc2nc(NC[C@H](C)O)nc3c(NCc4ccc(OC)c(OC)c4)nc(NC[C@H](C)O)nc23)cc1OC	–	31 nM	68%	93%	–	–	–	–
COc1ccc(CNc2nc(NCC(C)OC(=O)Nc3ccccc3)nc3c(NCc4ccc(OC)c(OC)c4)nc(NCC(C)O)nc23)cc1OC (centres undefined)	Stable	8 nM	81%	97%	>100%	Active	Active	–
OCCN(CCO)c1nc(N2CCCCC2)c2nc(N(CCO)CCO)nc(N3CCCCC3)c2n1 [DIPYRIDAMOLE]	–	15 nM	78%	96%	>100%	–	–	–
COc1ccc(CNc2nc(NCC(C)OC(=O)[C@@H](N)C(C)C)nc3c(NCc4ccc(OC)c(OC)c4)nc(NCC(C)OC(=O)[C@@H](N)C(C)C)nc23)cc1OC.Cl.Cl (some centres undefined)	–	70 nM	59%	87%	>100%	–	Active	–
COc1ccc(CNc2nc(NCC(C)OC(=O)[C@@H](N)C(C)C)nc3c(NCc4ccc(OC)c(OC)c4)nc(NCC(C)OC(=O)Nc4ccccc4)nc23)cc1OC (some centres undefined)	–	44 nM	68%	92%	>100%	–	–	–
CCOC(=O)[C@H](C)NC(=O)OC(C)CNc1nc(NCc2ccc(OC)c(OC)c2)c2nc(NCC(C)OC(=O)N[C@@H](C)C(=O)OCC)nc(NCc3ccc(OC)c(OC)c3)c2n1 (some centres undefined)	Unstable	–	–	–	–	–	–	Insoluble
COc1ccc(CNc2nc(NCC(C)OC(=O)CCC(=O)O)nc3c(NCc4ccc(OC)c(OC)c4)nc(NCC(C)O)nc23)cc1OC (centres undefined)	–	–	–	–	–	–	Active	–
CCOC(=O)[C@H](Cc1ccccc1)NC(=O)OC(C)CNc1nc(NCc2ccc(OC)c(OC)c2)c2nc(NCC(C)OC(=O)N[C@@H](Cc3ccccc3)C(=O)OCC)nc(NCc3ccc(OC)c(OC)c3)c2n1 (some centres undefined)	Unstable	–	–	–	–	–	–	Insoluble
COc1ccc(CNc2nc(NCC(C)OC(=O)Nc3ccccc3)nc3c(NCc4ccc(OC)c(OC)c4)nc(NCC(C)OC(=O)CCC(=O)O)nc23)cc1OC (centres undefined)	Unstable	7 nM	75%	94%	>100%	–	–	–
